Test [1] deals with T1, 5-hydroxytryptamine receptor 1B (Rattus norvegicus, UniProt P28564). Nature of the test: (§1) Inhibitory activity against 5-hydroxytryptamine 1B receptor of rat striatal membrane homogenate using [3H]5-HT as the radioligand.
The target of test [2] is T2, 5-hydroxytryptamine receptor 1A (Rattus norvegicus, UniProt P19327).
T2 sequence (P19327 whole entry): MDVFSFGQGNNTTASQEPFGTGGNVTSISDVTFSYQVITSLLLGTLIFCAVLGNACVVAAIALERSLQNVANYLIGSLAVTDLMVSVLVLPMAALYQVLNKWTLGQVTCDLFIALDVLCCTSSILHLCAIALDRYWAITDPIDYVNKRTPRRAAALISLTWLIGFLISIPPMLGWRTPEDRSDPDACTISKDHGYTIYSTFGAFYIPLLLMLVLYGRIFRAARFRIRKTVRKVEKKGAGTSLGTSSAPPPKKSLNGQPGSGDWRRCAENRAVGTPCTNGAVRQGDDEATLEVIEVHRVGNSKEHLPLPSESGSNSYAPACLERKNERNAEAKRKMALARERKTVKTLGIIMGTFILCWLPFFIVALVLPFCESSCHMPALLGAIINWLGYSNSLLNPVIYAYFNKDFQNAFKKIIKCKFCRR
Nature of the test: (§2) Inhibitory activity against 5-hydroxytryptamine 1A receptor of rat hippocampal tissue using [3H]OH-DPAT as radioligand.

In test [3] the target is Adrenergic receptor beta (Rattus norvegicus, UniProt P18090+P10608+P26255). Description: Inhibitory activity against beta adrenergic receptor of rat frontal cortex homogenate using (1.0 nM) [3H]- dihydroalprenolol. It counts as tissue-based.
The target in test [4] is T2, 5-hydroxytryptamine receptor 1A. Described as §2. Type of test: tissue-based, Hippocampus. The gist of the method: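 Rat hippocampal membranes (4 mg wet weight), washed and preincubated 15 min at 37 °C, in 50 mM Tris HCl with 0.5 mM Na₂EDTA, 10 mM MgSO₄, 10 μM pargyline and 0.1% ascorbate. 0.1 nM [³H]8-OH-DPAT, 1 μM 8-OH-DPAT for nonspecific binding. Eleven competitor concentrations, at least triplicate. Incubated 30 min at 37 °C, then filtered over glass fiber. Ki reported.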

In test [5] the target is T1, 5-hydroxytryptamine receptor 1B. The test is described as §1. The procedure, abridged: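 Competition binding on washed rat striatal membrane homogenate (8 mg) with 2.0 nM [³H]5-HT. 10⁻⁷ M 8-OH-DPAT and mesulergine block 5-HT1A and 5-HT1C sites; 10⁻⁶ M 5-HT defines nonspecific binding. Buffer: 50 mM Tris HCl, EDTA, MgSO₄, 10 μM pargyline, 0.1% ascorbate. Eleven concentrations, at least triplicate. 37 °C for 30 min, then glass-fiber filtration. Ki given.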
This is another data set of the same source.

Where only a bound is given, the exact number is not on record here.

T1 sequence (P28564 whole entry): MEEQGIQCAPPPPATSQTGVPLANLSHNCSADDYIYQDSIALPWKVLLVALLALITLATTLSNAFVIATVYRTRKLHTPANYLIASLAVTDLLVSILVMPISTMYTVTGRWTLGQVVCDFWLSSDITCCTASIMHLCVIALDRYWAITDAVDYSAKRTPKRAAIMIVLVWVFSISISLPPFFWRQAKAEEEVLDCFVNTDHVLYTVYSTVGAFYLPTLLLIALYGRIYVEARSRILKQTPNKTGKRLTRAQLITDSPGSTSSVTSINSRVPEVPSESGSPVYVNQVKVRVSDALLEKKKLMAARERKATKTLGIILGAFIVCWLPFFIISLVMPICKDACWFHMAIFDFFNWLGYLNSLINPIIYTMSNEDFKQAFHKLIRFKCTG

On to `CN(C)CCCOc1ccccc1`, for which the inhibition constant (Ki) in test [1] is above 10000 nM; in test [2] it was 4850 nM.

Take `CN(C)CCCCOc1cccc2ccccc12`: the Ki came out at 1000 nM in test [1] and 400 nM in test [2].

As to `CN(C)CCCOc1cccc2ccccc12`, the figures for the inhibition constant (Ki) in test [1], in test [2] and in test [3] were 1000 nM, 345 nM and 2400 nM, respectively.

In the case of `CNCCCOc1ccccc1`, the Ki amounted to 3100 nM in test [1] and 3300 nM in test [2].

Consider `CCCCN(CC)CCOc1cccc2ccccc12`, for which the figures for the Ki in test [1], in test [2] and in test [3] were 1100 nM, 39 nM and 5000 nM, respectively.

Take `CN(C)CCOc1cccc2ccccc12`: the inhibitory constant (Ki) in test [1] was 1500 nM; in test [2] it was 80 nM; in test [3], 4500 nM.

On to `CN(C)CCCNc1ccccc1`, for which the Ki was above 10000 nM in test [1] and above 25000 nM in test [2].

In the case of `CN(CCOc1cccc2ccccc12)Cc1ccccc1`, affinity in test [2] was put at a Ki of 95 nM.

Regarding `CCCN(C)CCOc1cccc2ccccc12`, the results for the Ki in test [1], in test [2] and in test [3] were 1800 nM, 45 nM and 5300 nM, respectively.

As for `COc1ccccc1OCCCN(C)C`, the values for the inhibition constant (Ki) in test [1] and in test [2] were above 10000 nM and 3000 nM, respectively.

On to `CCCCN(CC)CCC(=O)c1cccc2ccccc12`, for which affinity in test [4] was put at a Ki of 3530 nM.

Regarding `CN(C)Cc1cccc2ccccc12`, the affinity in test [4] corresponds to a Ki of 3420 nM.

Take `CCCN(CCC)CCCOc1ccccc1`: the Ki is above 10000 nM in test [1] and 2750 nM in test [2].

Take `CCCCN(CC)CCCc1cccc2ccccc12`: the inhibition constant Ki in test [4] amounted to 300 nM.

For the molecule `CCCCN(CCCC)CCCOc1cccc2ccccc12`, the results for the inhibition constant (Ki) in test [1], in test [2] and in test [3] were 5650 nM, 225 nM and 8300 nM, respectively.

Regarding `CN(C)CCCOc1ccccc1O`, the inhibitory constant (Ki) is above 10000 nM in test [1] and 4900 nM in test [2].

As for `CCCCN(CCCC)CCOc1cccc2ccccc12`, the Ki in test [1] is 9000 nM; in test [2] it was 150 nM; in test [3], above 10000 nM.

In test [2], `NCCOc1cccc2ccccc12` registered an inhibition constant (Ki) of 60 nM.

Regarding `CCCN(CCC)CCCOc1cccc2ccccc12`, the Ki stood at 6100 nM in test [1] and 450 nM in test [2].

As for `CCCN(CCC)CC(O)COc1cccc2ccccc12` (centres undefined), the inhibition constant (Ki) in test [5] was found to be 8000 nM; in test [4], 1320 nM.

Turning to `CCCCN(CC)CCCC1CCCc2ccccc21` (centres undefined), the inhibition constant (Ki) in test [4] was 540 nM.

As to `CN(C)CCCCc1ccccc1`, the inhibition constant Ki is above 10000 nM in test [5] and 5000 nM in test [4].

The record behind these values is ChEMBL document CHEMBL1124632 (J Med Chem, 1989).
